What was measured:
[1] = biological target: Histone deacetylase 1/3/5/8 (Homo sapiens, UniProt Q13547+O15379+Q9UQL6+Q9BY41); assay: Inhibition of HDAC1/HDAC3/HDAC5/HDAC8 in human HeLa nuclear extract using Boc-Lys(acetyl)-AMC as substrate incubated for 5 mins prior to substrate measured after 30 mins by spectrophotometric analysis; assay type: protein assay
[2] = biological target: T1, Aminopeptidase N (Sus scrofa, UniProt P15145); assay: Inhibition of pig microsomal aminopeptidase N using L-leu-p-nitroanilide as substrate incubated for 5 mins prior to substrate addition measured after 30 mins by spectrophotometric analysis
T1 sequence (P15145 whole entry): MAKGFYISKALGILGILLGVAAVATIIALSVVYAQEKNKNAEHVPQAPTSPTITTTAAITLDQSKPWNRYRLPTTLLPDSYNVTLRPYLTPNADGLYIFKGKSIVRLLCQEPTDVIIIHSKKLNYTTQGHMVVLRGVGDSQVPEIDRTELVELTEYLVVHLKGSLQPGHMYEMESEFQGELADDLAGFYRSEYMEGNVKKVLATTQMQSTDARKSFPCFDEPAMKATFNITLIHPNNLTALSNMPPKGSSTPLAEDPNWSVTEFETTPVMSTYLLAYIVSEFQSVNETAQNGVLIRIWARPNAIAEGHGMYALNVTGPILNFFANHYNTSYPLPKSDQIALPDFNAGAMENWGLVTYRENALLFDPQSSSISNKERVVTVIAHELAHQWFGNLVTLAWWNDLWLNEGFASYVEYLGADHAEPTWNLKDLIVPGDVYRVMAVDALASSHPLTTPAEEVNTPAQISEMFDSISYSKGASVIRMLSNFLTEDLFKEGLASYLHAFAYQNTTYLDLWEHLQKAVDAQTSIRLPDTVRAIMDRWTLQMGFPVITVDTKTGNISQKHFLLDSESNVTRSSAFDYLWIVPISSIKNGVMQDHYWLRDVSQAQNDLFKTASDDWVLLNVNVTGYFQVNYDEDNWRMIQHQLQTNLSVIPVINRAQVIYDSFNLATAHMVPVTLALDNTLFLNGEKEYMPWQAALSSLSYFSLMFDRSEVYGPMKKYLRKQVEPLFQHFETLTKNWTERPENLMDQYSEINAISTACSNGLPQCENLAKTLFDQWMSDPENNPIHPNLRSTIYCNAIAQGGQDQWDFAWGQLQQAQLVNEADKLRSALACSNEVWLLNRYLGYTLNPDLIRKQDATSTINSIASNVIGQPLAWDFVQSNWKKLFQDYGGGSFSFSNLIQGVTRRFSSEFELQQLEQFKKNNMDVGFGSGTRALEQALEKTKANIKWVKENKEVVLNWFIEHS
In short: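 Porcine kidney microsomal aminopeptidase in 50 mM PBS, pH 7.2. Compounds at various concentrations preincubated with enzyme 5 min at 37 °C, then L-leu-p-nitroanilide added and incubated 30 min at 37 °C. IC50 from triplicate experiments, mean ± SD.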

[3] = biological target: Aminopeptidase N (Homo sapiens, UniProt P15144); assay: Inhibition of aminopeptidase N in human ES2 cells using L-leu-p-nitroanilide as substrate incubated for 5 mins prior to substrate addition measured after 30 mins by spectrophotometric analysis; assay type: cell-based
In short: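 Whole ES-2 cell suspension in PBS (1 × 10^5 cells/well) used as enzyme source. Compounds at various concentrations preincubated 5 min at 37 °C, then L-leu-p-nitroanilide added and incubated 30 min at 37 °C. IC50 from triplicate experiments, mean ± SD.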

[4] = Antiproliferative activity against human ES2 cells after 48 hrs by MTT assay; assay type: functional, cell-based; details: ES-2, 48 h
In short: (§1)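 Cells grown in RPMI1640 with FBS at 37 °C, 5% CO2; seeded 5000/well, 4 h before adding inhibitor at varied concentrations. After 48 h, 1% MTT added for 4 h, formazan dissolved in DMSO (15 min mixing), OD read at 570 nm. IC50 from three independent experiments, mean values.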

[5] = system: U-937; assay: Antiproliferative activity against human U937 cells after 48 hrs by MTT assay; assay type: functional, cell-based; details: U-937, 48 h; in short: as §1

Chain of Aminopeptidase N (Homo sapiens, UniProt P15144) (P15144 whole entry): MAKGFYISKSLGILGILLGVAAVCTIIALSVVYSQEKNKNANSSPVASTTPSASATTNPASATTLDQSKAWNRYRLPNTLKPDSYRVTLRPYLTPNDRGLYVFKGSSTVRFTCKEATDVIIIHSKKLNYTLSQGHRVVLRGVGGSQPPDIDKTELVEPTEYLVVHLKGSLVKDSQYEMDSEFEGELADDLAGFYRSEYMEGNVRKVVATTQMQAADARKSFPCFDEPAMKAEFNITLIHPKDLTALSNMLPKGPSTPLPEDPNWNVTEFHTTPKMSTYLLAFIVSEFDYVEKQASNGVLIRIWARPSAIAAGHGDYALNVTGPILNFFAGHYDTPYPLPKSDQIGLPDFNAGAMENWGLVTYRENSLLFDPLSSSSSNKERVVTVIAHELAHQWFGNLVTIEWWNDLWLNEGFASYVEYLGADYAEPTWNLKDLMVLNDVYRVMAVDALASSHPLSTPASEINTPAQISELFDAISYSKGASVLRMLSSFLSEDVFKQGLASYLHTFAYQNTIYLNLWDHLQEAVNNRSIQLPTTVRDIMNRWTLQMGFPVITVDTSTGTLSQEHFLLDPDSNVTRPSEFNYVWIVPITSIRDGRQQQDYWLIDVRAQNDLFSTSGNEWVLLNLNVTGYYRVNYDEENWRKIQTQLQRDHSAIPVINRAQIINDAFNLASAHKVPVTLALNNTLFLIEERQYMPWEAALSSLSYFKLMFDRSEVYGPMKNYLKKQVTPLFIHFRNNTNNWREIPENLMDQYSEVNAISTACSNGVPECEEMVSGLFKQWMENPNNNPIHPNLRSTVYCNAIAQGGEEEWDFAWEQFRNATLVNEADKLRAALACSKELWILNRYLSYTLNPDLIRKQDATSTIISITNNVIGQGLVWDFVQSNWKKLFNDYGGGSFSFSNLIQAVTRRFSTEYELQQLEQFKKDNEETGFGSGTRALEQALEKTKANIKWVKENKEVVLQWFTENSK

Row | IC50 [1] [µM] | IC50 [2] [µM] | IC50 [3] [µM] | IC50 [5] [µM] | Structure (SMILES) | IC50 [4] [µM]
1 | > 100 | 0.35 |  |  | CC(C)C[C@H](NC(=O)NCc1cccc(Cl)c1)C(=O)NO | 
2 | > 100 | 1.9 |  |  | CC(C)C[C@H](NC(=O)Nc1cccc(F)c1)C(=O)NO | 
3 | > 100 | 0.9 |  |  | Cc1ccccc1CNC(=O)N[C@@H](CC(C)C)C(=O)NO | 
4 | > 100 | 0.22 | 0.65 |  | CC(C)C[C@H](NC(=O)NCc1ccccc1Cl)C(=O)NO | 
5 | > 100 | 0.24 |  |  | Cc1cccc(NC(=O)N[C@@H](CC(C)C)C(=O)NO)c1 | 
6 | > 100 | 0.06 | 0.53 | > 1000 | CC(C)C[C@H](NC(=O)Nc1ccccc1Br)C(=O)NO | 405
7 | > 100 | 0.52 |  |  | CC(C)C[C@H](NC(=O)Nc1ccccc1F)C(=O)NO | 
8 | > 100 | 1.7 |  |  | CC(C)C[C@H](NC(=O)Nc1cccc(O)c1)C(=O)NO | 
9 | > 100 | 0.13 | 0.7 | > 1000 | COc1ccccc1NC(=O)N[C@@H](CC(C)C)C(=O)NO | 480
10 | > 100 | 0.79 |  |  | CC(C)C[C@H](NC(=O)Nc1ccccc1C(F)(F)F)C(=O)NO | 
11 | > 100 | 1.66 |  |  | CC(C)C[C@H](NC(=O)Nc1cccc(Cl)c1)C(=O)NO | 
12 | > 100 | 1.36 |  |  | COc1cccc(NC(=O)N[C@@H](CC(C)C)C(=O)NO)c1 | 
13 | > 100 | 1.15 |  |  | CC(C)C[C@H](NC(=O)Nc1ccccc1)C(=O)NO | 
14 | > 100 |  |  | > 1000 | CC(C)C[C@H](NC(=O)[C@@H](O)[C@H](N)Cc1ccccc1)C(=O)O [UBENIMEX] | 620
15 | > 100 | 0.093 | 1.31 | > 1000 | CC(C)C[C@H](NC(=O)Nc1ccccc1Cl)C(=O)NO | 615
16 | > 100 | 11.9 |  |  | CC(C)C[C@H](NC(=O)Nc1ccccc1O)C(=O)NO | 
17 | > 100 | 1.97 |  |  | CC(C)C[C@H](NC(=O)Nc1cccc(C(F)(F)F)c1)C(=O)NO | 
18 | > 100 | 1.38 |  |  | CC(C)C[C@H](NC(=O)NCc1ccccc1F)C(=O)NO | 
19 | > 100 | 0.44 |  |  | Cc1cccc(CNC(=O)N[C@@H](CC(C)C)C(=O)NO)c1 | 
20 | > 100 | 0.58 |  |  | CC(C)C[C@H](NC(=O)Nc1cccc(Br)c1)C(=O)NO | 
21 | > 100 | 0.13 | 0.73 |  | CC(C)C[C@H](NC(=O)NCc1ccccc1Br)C(=O)NO | 
22 | > 100 | 0.18 | 0.61 |  | Cc1ccccc1NC(=O)N[C@@H](CC(C)C)C(=O)NO | 

Source: ChEMBL document CHEMBL2331374, “Novel leucine ureido derivatives as inhibitors of aminopeptidase N (APN)” (Bioorg Med Chem, 2013)
